{"source": "ChEMBL document CHEMBL2157978", "about": "“Design, synthesis, and biological evaluation of nonsteroidal cycloalkane[d]isoxazole-containing androgen receptor modulators” (J Med Chem, 2012)", "note": "The source made the active and inactive calls. No rule for the calls is given here.", "data": [{"biological_target": "T1, Androgen receptor (Homo sapiens) (UniProt P10275)", "T1 sequence (whole entry)": "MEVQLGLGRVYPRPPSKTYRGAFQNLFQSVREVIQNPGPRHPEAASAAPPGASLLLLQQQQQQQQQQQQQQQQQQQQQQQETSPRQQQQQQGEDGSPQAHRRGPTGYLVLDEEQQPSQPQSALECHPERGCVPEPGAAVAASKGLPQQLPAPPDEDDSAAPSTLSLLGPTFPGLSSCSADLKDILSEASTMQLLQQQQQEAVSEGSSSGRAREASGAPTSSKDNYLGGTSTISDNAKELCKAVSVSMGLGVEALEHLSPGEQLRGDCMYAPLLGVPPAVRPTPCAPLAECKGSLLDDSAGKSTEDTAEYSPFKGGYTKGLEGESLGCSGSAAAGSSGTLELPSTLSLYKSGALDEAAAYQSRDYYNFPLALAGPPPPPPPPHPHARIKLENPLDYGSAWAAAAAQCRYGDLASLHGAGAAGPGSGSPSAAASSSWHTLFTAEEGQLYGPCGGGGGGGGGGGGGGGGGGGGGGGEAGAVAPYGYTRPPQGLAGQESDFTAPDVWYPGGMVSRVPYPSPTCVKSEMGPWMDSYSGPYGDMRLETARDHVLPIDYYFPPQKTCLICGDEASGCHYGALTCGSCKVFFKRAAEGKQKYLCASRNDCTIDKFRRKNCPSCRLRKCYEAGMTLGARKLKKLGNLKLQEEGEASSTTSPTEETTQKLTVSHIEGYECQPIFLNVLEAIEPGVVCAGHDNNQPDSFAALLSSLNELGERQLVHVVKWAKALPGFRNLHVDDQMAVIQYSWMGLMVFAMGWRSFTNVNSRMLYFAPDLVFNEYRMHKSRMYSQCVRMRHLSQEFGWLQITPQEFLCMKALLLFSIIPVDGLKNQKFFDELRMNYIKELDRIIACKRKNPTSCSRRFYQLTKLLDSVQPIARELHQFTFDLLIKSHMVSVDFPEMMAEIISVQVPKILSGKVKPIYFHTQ", "experiment": "Agonist activity at wild type human androgen receptor expressed in COS-1 cells co-transfected with pSG5 assessed as effect on testosterone induced luciferase activity at 10 uM after 18 hrs relative untreated control", "type": "functional, cell-based", "values": [{"smiles": "Fc1ccc(C2=NOC3CCCCCCC23)c(C(F)(F)F)c1", "note": "(cis isomer; cis) [listing 1 of 2 here]", "Activity": "inactive"}, {"smiles": "O=[N+]([O-])c1ccc(C2=NOC3CCCCCCC23)c(C(F)(F)F)c1", "note": "(centres undefined) [listing 1 of 2 here]", "Activity": "inactive"}, {"smiles": "Clc1cccc(C2=NOC3CCCCC23)c1", "note": "(cis isomer; cis)", "Activity": "inactive"}, {"smiles": "N#Cc1ccc(C2=NOC3CCCCC23)c(C(F)(F)F)c1", "note": "(cis isomer) [listing 1 of 2 here]", "Activity": "inactive"}, {"smiles": "Fc1cccc(C2=NOC3CCCCC23)c1", "note": "(racemic)", "Activity": "inactive"}, {"smiles": "N#Cc1ccc(C2=NOC3CCCCCC23)c(C(F)(F)F)c1", "note": "(cis isomer) [listing 1 of 2 here]", "Activity": "inactive"}, {"smiles": "COc1ccc(C2=NOC3CCCCC23)cc1", "note": "(cis isomer)", "Activity": "inactive"}, {"smiles": "Fc1ccc(C2=NOC3CCCCC23)c(C(F)(F)F)c1", "note": "(cis isomer) [listing 1 of 2 here]", "Activity": "inactive"}, {"smiles": "Clc1ccccc1C1=NOC2CCCCC12", "note": "(centres undefined)", "Activity": "inactive"}, {"smiles": "Fc1ccc(C2=NOC3CCCC23)c(C(F)(F)F)c1", "note": "(cis isomer; cis) [listing 1 of 2 here]", "Activity": "inactive"}, {"smiles": "Fc1ccc(C2=NOC3CCCCCCC23)cc1C(F)(F)F", "note": "(cis isomer; 8f) [listing 1 of 2 here]", "Activity": "inactive"}, {"smiles": "N#Cc1cccc(C2=NOC3CCCCC23)c1C(F)(F)F", "note": "(centres undefined) [listing 1 of 2 here]", "Activity": "inactive"}, {"smiles": "N#Cc1ccc(C2=NOC3CCCCC23)cc1", "note": "(centres undefined)", "Activity": "inactive"}, {"smiles": "c1ccc2c(C3=NOC4CCCCC34)cccc2c1", "note": "(cis isomer)", "Activity": "inactive"}, {"smiles": "N#Cc1ccc(C2=NOC3CCCCC23)c(C(F)(F)F)c1", "note": "(centres undefined) [listing 1 of 2 here]", "Activity": "inactive"}, {"smiles": "O=[N+]([O-])c1ccc(C2=NOC3CCCCCCC23)c(C(F)(F)F)c1", "note": "(cis isomer) [listing 1 of 2 here]", "Activity": "inactive"}]}, {"biological_target": "Luciferin 4-monooxygenase (Photinus pyralis) (UniProt P08659)", "sequence (P08659 whole entry)": "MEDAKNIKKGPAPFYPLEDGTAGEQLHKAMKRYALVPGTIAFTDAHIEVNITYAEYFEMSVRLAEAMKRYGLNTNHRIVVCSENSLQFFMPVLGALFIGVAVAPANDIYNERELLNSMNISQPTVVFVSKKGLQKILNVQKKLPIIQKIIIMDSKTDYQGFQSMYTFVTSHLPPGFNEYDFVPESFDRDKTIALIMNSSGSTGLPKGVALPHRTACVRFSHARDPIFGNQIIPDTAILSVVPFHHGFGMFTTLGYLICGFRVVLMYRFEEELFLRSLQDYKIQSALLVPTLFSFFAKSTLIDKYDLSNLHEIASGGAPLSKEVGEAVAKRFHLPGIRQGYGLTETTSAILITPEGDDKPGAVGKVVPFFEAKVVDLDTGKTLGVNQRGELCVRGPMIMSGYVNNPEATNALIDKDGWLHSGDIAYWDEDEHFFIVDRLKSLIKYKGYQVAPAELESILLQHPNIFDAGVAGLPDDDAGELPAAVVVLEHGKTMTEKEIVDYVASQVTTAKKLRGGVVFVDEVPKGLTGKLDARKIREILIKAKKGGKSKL", "experiment": "Inhibition of Photinus pyralis recombinant luciferase at 10 uM incubated for 20 mins", "method_in_brief": "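Purified firefly luciferase diluted to 0.1 μg/mL in 1x Reporter Lysis Buffer, with compound added from ethanol stocks (10⁻³–10⁻⁷ mol/L dilutions) in triplicate. Incubated 20 min at rt, then luciferase substrate added and luminescence read. Blank (lysis buffer) and ethanol-vehicle controls were included.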", "values": [{"smiles": "Fc1ccc(C2=NOC3CCCCCCC23)c(C(F)(F)F)c1", "note": "(cis isomer; cis) [listing 1 of 2 here]", "inhibition": "inactive"}, {"smiles": "O=[N+]([O-])c1ccc(C2=NOC3CCCCCCC23)c(C(F)(F)F)c1", "note": "(centres undefined) [listing 1 of 2 here]", "inhibition": "inactive"}, {"smiles": "Clc1cccc(C2=NOC3CCCCC23)c1", "note": "(cis isomer; cis)", "inhibition": "inactive"}, {"smiles": "N#Cc1ccc(C2=NOC3CCCCC23)c(C(F)(F)F)c1", "note": "(cis isomer) [listing 1 of 2 here]", "inhibition": "inactive"}, {"smiles": "Fc1cccc(C2=NOC3CCCCC23)c1", "note": "(racemic)", "inhibition": "inactive"}, {"smiles": "N#Cc1ccc(C2=NOC3CCCCCC23)c(C(F)(F)F)c1", "note": "(cis isomer) [listing 1 of 2 here]", "inhibition": "inactive"}, {"smiles": "COc1ccc(C2=NOC3CCCCC23)cc1", "note": "(cis isomer)", "inhibition": "inactive"}, {"smiles": "Fc1ccc(C2=NOC3CCCCC23)c(C(F)(F)F)c1", "note": "(cis isomer) [listing 1 of 2 here]", "inhibition": "inactive"}, {"smiles": "Clc1ccccc1C1=NOC2CCCCC12", "note": "(centres undefined)", "inhibition": "inactive"}, {"smiles": "Fc1ccc(C2=NOC3CCCC23)c(C(F)(F)F)c1", "note": "(cis isomer; cis) [listing 1 of 2 here]", "inhibition": "inactive"}, {"smiles": "Fc1ccc(C2=NOC3CCCCCCC23)cc1C(F)(F)F", "note": "(cis isomer; 8f) [listing 1 of 2 here]", "inhibition": "inactive"}, {"smiles": "N#Cc1cccc(C2=NOC3CCCCC23)c1C(F)(F)F", "note": "(centres undefined) [listing 1 of 2 here]", "inhibition": "inactive"}, {"smiles": "N#Cc1ccc(C2=NOC3CCCCC23)cc1", "note": "(centres undefined)", "inhibition": "inactive"}, {"smiles": "c1ccc2c(C3=NOC4CCCCC34)cccc2c1", "note": "(cis isomer)", "inhibition": "inactive"}, {"smiles": "N#Cc1ccc(C2=NOC3CCCCC23)c(C(F)(F)F)c1", "note": "(centres undefined) [listing 1 of 2 here]", "inhibition": "inactive"}, {"smiles": "O=[N+]([O-])c1ccc(C2=NOC3CCCCCCC23)c(C(F)(F)F)c1", "note": "(cis isomer) [listing 1 of 2 here]", "inhibition": "inactive"}]}, {"biological_target": "T2, Androgen receptor (Homo sapiens, UniProt P10275)", "T2 sequence (P10275 whole entry)": "T1 sequence (whole entry)", "experiment": "Displacement of [3H]R1881 from wild type human androgen receptor expressed in COS-1 cells co-transfected with pSG5 after 2 hrs by scintillation assay", "units": {"IC50": "nM"}, "values": [{"smiles": "O=[N+]([O-])c1ccc(C2=NOC3CCCCCCC23)c(C(F)(F)F)c1", "note": "(centres undefined) [listing 2 of 2 here]", "IC50": 776}, {"smiles": "N#Cc1ccc(C2=NOC3CCCCCC23)c(C(F)(F)F)c1", "note": "(centres undefined)", "IC50": 1150}, {"smiles": "N#Cc1ccc(C2=NOC3CCCCCCC23)c(C(F)(F)F)c1", "note": "(centres undefined)", "IC50": 2000}, {"smiles": "Fc1ccc(C2=NOC3CCCCC23)c(C(F)(F)F)c1", "note": "(centres undefined)", "IC50": 977}, {"smiles": "N#Cc1ccc(C2=NOC3CCCCCCC23)c(C(F)(F)F)c1", "note": "(cis isomer)", "IC50": 646}, {"smiles": "N#Cc1cccc(C2=NOC3CCCCC23)c1C(F)(F)F", "note": "(cis isomer)", "IC50": 79.4}, {"smiles": "Fc1ccc(C2=NOC3CCCC23)c(C(F)(F)F)c1", "note": "(cis isomer; 5g)", "IC50": 1350}, {"smiles": "N#Cc1cccc(C2=NOC3CCCCC23)c1C(F)(F)F", "note": "(centres undefined) [listing 2 of 2 here]", "IC50": 64.6}, {"smiles": "O=[N+]([O-])c1ccc(C2=NOC3CCCCCCC23)c(C(F)(F)F)c1", "note": "(cis isomer) [listing 2 of 2 here]", "IC50": 741}, {"smiles": "N#Cc1ccc(C2=NOC3CCCCC23)c(C(F)(F)F)c1", "note": "(cis isomer) [listing 2 of 2 here]", "IC50": 1780}, {"smiles": "Fc1ccc(C2=NOC3CCCCCCC23)c(C(F)(F)F)c1", "note": "(cis isomer; cis) [listing 2 of 2 here]", "IC50": 13200}, {"smiles": "Fc1ccc(C2=NOC3CCCCCCC23)cc1C(F)(F)F", "note": "(cis isomer; cis)", "IC50": 2820}, {"smiles": "Fc1ccc(C2=NOC3CCCCCCC23)cc1C(F)(F)F", "note": "(cis isomer; 8f) [listing 2 of 2 here]", "IC50": 5890}, {"smiles": "N#Cc1ccc(C2=NOC3CCCCC23)c(C(F)(F)F)c1", "note": "(centres undefined) [listing 2 of 2 here]", "IC50": 1150}, {"smiles": "Fc1ccc(C2=NOC3CCCC23)c(C(F)(F)F)c1", "note": "(cis isomer; cis) [listing 2 of 2 here]", "IC50": 1550}, {"smiles": "N#Cc1ccc(C2=NOC3CCCCCC23)c(C(F)(F)F)c1", "note": "(cis isomer) [listing 2 of 2 here]", "IC50": 1000}, {"smiles": "Fc1ccc(C2=NOC3CCCCC23)c(C(F)(F)F)c1", "note": "(cis isomer) [listing 2 of 2 here]", "IC50": 1150}]}]}
